Test results from paper PMC4956517 (Experimental hematology, 2016).
Entries after “also recorded” stand apart in the source; their conditions may differ.

Key:
EPOR transcript = assay: Quantitative RT-PCR of EPOR transcript levels; format: cell-based, human; details: peginesatide vs rHu-EPO; data not shown
EPOR (UT7epo cells) = assay: Western blotting of EPOR forms in UT7epo cells; format: cell-based, human; details: versus rHu-EPO
In short: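 UT7epo cells were cultured in test compound or rHu-EPO at varied, biologically matched doses. For extended time-courses, medium plus ligand was replaced daily. Western blots over the time-course were probed with rabbit monoclonal anti-hEPOR IC-c1.1, with anti-GAPDH as loading control.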

[1] = test system: endogenous cell surface EPOR (UT7epo cells); assay: Flow cytometry of endogenous cell surface EPOR in UT7epo cells; format: cell-based, human; details: versus rHu-EPO at matched doses (1.5U/mL vs 2.1 nM, 2.0 U/mL vs 2.8nM); days 4 and 8; antibody EC-c38.5; median and mean fluorescence intensities, clear statistical significance; n=3
[2] = target: T1, hEPOR-Fc construct (EPOR extracellular domain-IgFc) (Homo sapiens, UniProt P19235); assay: Surface plasmon resonance; format: binding; details: Biacore
T1 sequence (P19235 25-250 limits assumed): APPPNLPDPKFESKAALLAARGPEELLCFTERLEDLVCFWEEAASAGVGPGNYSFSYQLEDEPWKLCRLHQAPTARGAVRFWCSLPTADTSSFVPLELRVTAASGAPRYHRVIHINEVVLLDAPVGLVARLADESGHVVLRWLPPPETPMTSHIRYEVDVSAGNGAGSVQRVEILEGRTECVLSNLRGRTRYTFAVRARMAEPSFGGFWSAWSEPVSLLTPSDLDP

[3] = cited from earlier work

Row | Substance | EPOR transcript levels (EPOR transcript) | processing of the EPOR to lower molecular weight forms (EPOR (UT7epo cells); peginesatide as the EPOR ligand) | levels of full-length EPOR-68K receptor forms (EPOR (UT7epo cells); time-course, antibody IC-c1.1) | levels of lower molecular weight EPOR-36K form (EPOR (UT7epo cells); time-course, antibody IC-c1.1) | cell surface EPOR levels [1] | stability of binding to the EPOR ([2]; ECD-EPOR-Fc immobilized at 675 RU and 225 RU) | EPOR residence time, ratio to that of rHu-EPO ([2]; estimated, greater than that of rHu-EPO, immobilized ECD-EPOR-Fc) [fold] | allergenic side-effects ([3]; first-time recipients, ref Bennett, et al 2014) | anaphylactic reactions ([3]; ref Bennett, et al 2014) | TPO-reactive antibody formation ([3]; clinical trials, ref Basser 2002)
1 | peginesatide | no differential effects | observed trends towards apparent lessened processing of the EPOR to lower molecular weight forms | elevated levels of full-length EPOR-68K receptor forms | no such increases were observed | notably elevated cell surface EPOR levels | uniquely highly stable binding to the EPOR | 17.1 | can also somehow stimulate allergenic reactivity; also recorded: allergenic side-effects in certain first-time recipients | rare fatal anaphylaxis; also recorded: severe anaphylactic reactions infrequently experienced | 
2 | rHu-TPO: Thrombopoietin (TPO); effective in stimulating megakaryocyte and platelet production |  |  |  |  |  |  |  |  |  | induce TPO- reactive antibody formation
